Reference: ChEMBL document CHEMBL4765247, “Novel mouse GABA uptake inhibitors with enhanced inhibitory activity toward mGAT3/4 and their effect on pain threshold in mice” (Eur J Med Chem, 2020)
The source made the active and inactive calls.

Legend:
[1] = system: Mus musculus; assay: Antiallodynic activity in STZ-induced diabetic neuropathy pain Albino Swiss mouse model assessed as reduced tactile allodynia at 30 mg/kg, ip administered after 3 weeks of STZ stimulation and measured after 1 hr by von Frey test; assay type: functional, organism-based
Method in brief: (§1)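 STZ given i.p. to induce type I diabetes in mice. About 3 weeks (21 days) later, test doses of 5, 10 and 30 mg/kg were given i.p. Von Frey tactile allodynia was read 1 h after dosing as the mean force needed to elicit paw withdrawal (n=10). Results are mean ± SEM, analysed by one-way ANOVA with Tukey's test against pre-drug force and normoglycemic controls.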

[2] = system: Mus musculus; assay: Antihyperalgesic activity in oxaliplatin-induced […] acute neuropathy pain Albino Swiss mouse model assessed as reduction in cold allodynia at 10 mg/kg, ip administered after 3 hrs of oxaliplatin stimulation by cold plate method; assay type: functional, organism-based
Method in brief: (§2)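 For cold allodynia, oxaliplatin-treated mice were placed on a cold plate in the acute and late phases of neuropathy after i.p. dosing. The readout was mean latency to pain reaction (n=7-10). Results are mean ± SEM, analysed by one-way ANOVA with Tukey's post hoc test against non-neuropathic controls.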

[3] = molecular target: T1, Sodium- and chloride-dependent GABA transporter 1 (Mus musculus, UniProt P31648); assay: Inhibition of mouse GAT1 expressed in HEK293 cell line assessed as inhibition of [3H]GABA uptake measured after 35 mins by liquid scintillation method; assay type: cell-based
Method in brief: (§3)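 Otherwise, the remaining uptake at 100 µM is reported as a percentage. Values without SEM come from a single triplicate experiment.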

[4] = system: Mus musculus; assay: Antihyperalgesic activity in oxaliplatin-induced […] late neuropathy pain Albino Swiss mouse model assessed as reduction in cold allodynia at 10 mg/kg, ip administered after 7 days of oxaliplatin stimulation by cold plate method; assay type: functional, organism-based; method in brief: as §2
[5] = system: Mus musculus; assay: Antihyperalgesic activity in STZ-induced diabetic neuropathy pain Albino Swiss mouse model assessed as reduced heat nociceptive threshold at 30 mg/kg, ip administered after 3 weeks of STZ stimulation and measured after 1 hr by hot plate method; assay type: functional, organism-based
Method in brief: (§4)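 Heat hyperalgesia in STZ-diabetic neuropathic mice (3 weeks after i.p. STZ) was measured on a hot plate 1 h after i.p. dosing. The readout was latency to pain reaction, comparing pre-drug and post-drug values (n=9-10). Results are mean ± SEM, analysed by one-way ANOVA with Tukey's post hoc test against normoglycemic controls.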

[6] = system: Mus musculus; assay: Antiallodynic activity in STZ-induced diabetic neuropathy pain Albino Swiss mouse model assessed as reduced tactile allodynia at 10 mg/kg, ip administered after 3 weeks of STZ stimulation and measured after 1 hr by von Frey test; assay type: functional, organism-based; method in brief: as §1
[7] = Lipophilicity, logP of the compound by UPLC-MS method; assay type: physicochemical; details: octanol/water; read-out: logP
Method in brief: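 LogP measured by UPLC on a BEH C18 column (2.1 × 100 mm, 1.7 µm, with C18 pre-column) coupled to an ESI tandem quadrupole MS. The method was calibrated with reference compounds of established logP values.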

[8] = system: Mus musculus; assay: Antiallodynic activity in oxaliplatin-induced […] neuropathy pain Albino Swiss mouse model assessed as reduced acute-phase tactile allodynia at 30 mg/kg, ip administered after 3 hrs of oxaliplatin stimulation and measured after 1 hr by von Frey test; assay type: functional, organism-based
Method in brief: (§5)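 Oxaliplatin-induced peripheral neuropathy in mice was tested in the acute and late phases. Compounds were given i.p. and tactile allodynia was read 1 h later by von Frey as the mean force to elicit paw withdrawal (n=7-10). Results are mean ± SEM, analysed by one-way ANOVA with Tukey's test against pre-drug force and non-neuropathic controls.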

[9] = system: Mus musculus; assay: Antihyperalgesic activity in STZ-induced diabetic neuropathy pain Albino Swiss mouse model assessed as reduced heat nociceptive threshold at 10 mg/kg, ip administered after 3 weeks of STZ stimulation and measured after 1 hr by hot plate method; assay type: functional, organism-based; method in brief: as §4
[10] = molecular target: T2, GABA transporter 4 (Mus musculus, UniProt P31650); assay: Inhibition of mouse GAT4 expressed in HEK293 cell line assessed as inhibition of [3H]GABA uptake measured after 35 mins by liquid scintillation method; assay type: cell-based; method in brief: as §3
T2 sequence (P31650 whole entry): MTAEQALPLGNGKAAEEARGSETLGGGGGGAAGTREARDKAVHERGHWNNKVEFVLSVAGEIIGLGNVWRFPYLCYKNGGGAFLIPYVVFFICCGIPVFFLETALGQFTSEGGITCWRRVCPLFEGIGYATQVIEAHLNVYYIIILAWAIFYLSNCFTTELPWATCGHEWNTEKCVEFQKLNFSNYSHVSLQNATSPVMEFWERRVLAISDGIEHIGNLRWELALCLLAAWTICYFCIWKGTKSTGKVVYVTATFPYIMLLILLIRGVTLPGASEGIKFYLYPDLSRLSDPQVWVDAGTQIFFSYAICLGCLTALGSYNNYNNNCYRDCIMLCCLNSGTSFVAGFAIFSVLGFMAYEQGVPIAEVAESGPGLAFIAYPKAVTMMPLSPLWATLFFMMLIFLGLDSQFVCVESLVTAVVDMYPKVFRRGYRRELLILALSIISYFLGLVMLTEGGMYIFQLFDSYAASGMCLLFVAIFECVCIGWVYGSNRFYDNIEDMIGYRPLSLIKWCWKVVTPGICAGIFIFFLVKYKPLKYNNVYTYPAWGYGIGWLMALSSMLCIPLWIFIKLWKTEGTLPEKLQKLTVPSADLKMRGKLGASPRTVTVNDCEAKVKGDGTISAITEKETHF

[11] = system: Mus musculus; assay: Antiallodynic activity in oxaliplatin-induced peripheral neuropathy pain Albino Swiss mouse model assessed as reduced late-phase tactile allodynia at 30 mg/kg, ip administered after […] of oxaliplatin stimulation and measured after 1 hr by van Frey test
[12] = system: Mus musculus; assay: Antihyperalgesic activity in oxaliplatin-induced […] acute neuropathy pain Albino Swiss mouse model assessed as reduction in cold allodynia at 30 mg/kg, ip administered after 3 hrs of oxaliplatin stimulation by cold plate method; assay type: functional, organism-based; method in brief: as §2
[13] = system: Mus musculus; assay: Antihyperalgesic activity in oxaliplatin-induced […] late neuropathy pain Albino Swiss mouse model assessed as reduction in cold allodynia at 30 mg/kg, ip administered after 7 days of oxaliplatin stimulation by cold plate method; assay type: functional, organism-based; method in brief: as §2
[14] = system: Mus musculus; assay: Antiallodynic activity in oxaliplatin-induced […] neuropathy pain Albino Swiss mouse model assessed as reduced late-phase tactile allodynia at 30 mg/kg, ip administered after 7 days of oxaliplatin stimulation by van Frey test; assay type: functional, organism-based; method in brief: as §5
[15] = system: Mus musculus; assay: Antiallodynic activity in oxaliplatin-induced peripheral neuropathy pain Albino Swiss mouse model assessed as reduced acute-phase tactile allodynia at 10 mg/kg, ip administered after 3 hrs of oxaliplatin stimulation and measured after 1 hr by von Frey test
[16] = system: Mus musculus; assay: Antiallodynic activity in STZ-induced diabetic neuropathy pain Albino Swiss mouse model assessed as reduced tactile allodynia at 5 mg/kg, ip administered after 3 weeks of STZ stimulation and measured after 1 hr by von Frey test; assay type: functional, organism-based; method in brief: as §1
[17] = molecular target: Sodium- and chloride-dependent GABA transporter 1 (Mus musculus) (UniProt P31648); assay: Displacement of [3H]NO711 from mouse GAT1 expressed in HEK293 cells at 100 uM measured after 40 mins of incubation by LC-ESI-MS-MS method; assay type: cell-based; details: in the assay text read “NO711” for “[3H]NO711”
Method in brief: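 Competitive MS Binding Assay for mGAT1 using NO-711 as a nonlabeled marker, quantified by LC–ESI–MS–MS. Compounds were screened at 100 µM. […] Otherwise, the percentage of remaining binding at 100 µM is given.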

[18] = system: BGT1 (Mus musculus, Slc6a12); assay: Inhibition of mouse GAT2 expressed in HEK293 cell line assessed as residual [3H]GABA uptake at 100 uM measured after 35 mins by liquid scintillation method
[19] = molecular target: Sodium- and chloride-dependent GABA transporter 1 (Mus musculus) (UniProt P31648); assay: Inhibition of mouse GAT1 expressed in HEK293 cell line assessed as inhibition of [3H]GABA uptake at 100 uM measured after 35 mins by liquid scintillation method; values are per cent of control
[20] = molecular target: T1, Sodium- and chloride-dependent GABA transporter 1; assay: Inhibition of mouse GTA 1 receptor
[21] = molecular target: T2, GABA transporter 4; assay: Inhibition of mouse GTA4 receptor
[22] = molecular target: T3, GABA transporter 3 (Mus musculus, UniProt P31649); assay: Inhibition of mouse GTA 3 receptor
T3 sequence (P31649 whole entry): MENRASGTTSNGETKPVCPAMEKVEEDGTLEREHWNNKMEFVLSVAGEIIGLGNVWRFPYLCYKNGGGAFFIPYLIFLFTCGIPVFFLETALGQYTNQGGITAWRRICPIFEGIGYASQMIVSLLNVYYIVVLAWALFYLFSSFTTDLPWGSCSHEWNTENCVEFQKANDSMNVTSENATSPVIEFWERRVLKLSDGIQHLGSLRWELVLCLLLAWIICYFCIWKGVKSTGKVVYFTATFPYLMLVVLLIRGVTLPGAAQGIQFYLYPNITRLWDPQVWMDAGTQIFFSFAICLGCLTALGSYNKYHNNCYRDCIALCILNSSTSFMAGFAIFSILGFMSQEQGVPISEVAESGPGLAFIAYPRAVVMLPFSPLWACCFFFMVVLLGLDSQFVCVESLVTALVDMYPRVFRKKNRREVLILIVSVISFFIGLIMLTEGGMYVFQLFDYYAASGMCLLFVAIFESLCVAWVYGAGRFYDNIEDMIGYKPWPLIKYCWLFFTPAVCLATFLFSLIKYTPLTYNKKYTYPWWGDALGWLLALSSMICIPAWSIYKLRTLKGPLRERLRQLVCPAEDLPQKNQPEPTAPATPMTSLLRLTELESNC

[23] = molecular target: T1, Sodium- and chloride-dependent GABA transporter 1; assay: Displacement of unlabelled NO711 from mouse GAT1 expressed in HEK293 cells measured after 40 mins of incubation by LC-ESI-MS-MS method
[24] = molecular target: GABA transporter 3 (Mus musculus, Slc6a13); assay: Inhibition of mouse GAT3 expressed in HEK293 cell line assessed as inhibition of [3H]GABA uptake measured after 35 mins by liquid scintillation method
[25] = molecular target: Betaine/GABA transporter BGT1 (Mus musculus, Slc6a12); assay: Inhibition of mouse GAT2 expressed in HEK293 cell line assessed as inhibition of [3H]GABA uptake measured after 35 mins by liquid scintillation method

Cc1ccsc1C(=CCCN(C)C(CCO)C(=O)NCc1ccccc1Cl)c1sccc1C (configuration not stated)
Activity [1]: Active
Activity [2]: inactive
IC50 [3]: 13.8 µM
Activity [4]: inactive
Activity [5]: inactive
Activity [6]: Active
logP [7]: 6.23
Activity [8]: Active
Activity [9]: inactive
IC50 [10]: 5.75 µM
Activity [11]: Active
Activity [12]: inactive
Activity [13]: inactive
Activity [14]: Active
Activity [15]: Active
Activity [16]: inactive
residual activity [17]: 77%

Cc1ccsc1C(=CCCN(C)C(CO)C(=O)NCc1ccccc1Cl)c1sccc1C (configuration not stated)
IC50 [10]: 77.6 µM
residual activity [18]: 65%
residual activity [19]: 61%
residual activity [17]: 96%

Cc1ccsc1C(=CCCN(C)C(CCO)C(=O)N1CCOCC1)c1sccc1C (configuration not stated)
logP [7]: 4.75
IC50 [10]: 33.1 µM
residual activity [18]: 76%
residual activity [19]: 57%
residual activity [17]: 84%

COc1ccc(C(OCCN2CCC[C@@H](C(=O)O)C2)(c2ccc(OC)cc2)c2ccc(OC)cc2C)cc1
IC50 [20]: 64.6 µM
IC50 [21]: 1.66 µM
IC50 [22]: 14.1 µM

Cc1ccsc1C(=CCCN(C)C(CO)C(=O)NCc1ccc(Cl)cc1)c1sccc1C (configuration not stated)
Activity [1]: Active
IC50 [3]: 20.4 µM
Activity [5]: inactive
Activity [6]: inactive
logP [7]: 6.47
Activity [8]: Active
Activity [9]: inactive
IC50 [10]: 9.55 µM
Activity [12]: inactive
Activity [13]: inactive
Activity [14]: Active
Activity [16]: inactive
residual activity [17]: 66%

Cc1ccsc1C(=CCCN(C)C(CO)C(=O)NCc1ccc(F)cc1)c1sccc1C (configuration not stated)
IC50 [3]: 15.1 µM
logP [7]: 6.45
IC50 [10]: 17 µM
Ki [23]: 51.3 µM

Cc1ccc(CNC(=O)C(CO)N(C)CCC=C(c2sccc2C)c2sccc2C)cc1 (configuration not stated)
IC50 [3]: 20 µM
IC50 [10]: 9.55 µM
Ki [23]: 38.9 µM

Cc1ccsc1C(=CCCN(C)[C@@H](CCO)C(=O)NCc1ccccc1Cl)c1sccc1C
Ki [23]: 38 µM

COc1ccc(C(OCCN2CCC[C@H](C(=O)O)C2)(c2ccc(OC)cc2)c2ccc(OC)cc2C)cc1
pIC50 [24]: 4.85
pIC50 [25]: 4.12
